Published values from different studies.
Protocols differ between the studies behind these lines.
mraY: mraY (Staphylococcus aureus, UniProt Q2FZ93)
HTR2C: 5-hydroxytryptamine receptor 2C (HTR2C, Homo sapiens, UniProt P28335)
HTR2B: 5-hydroxytryptamine receptor 2B (HTR2B, Homo sapiens, UniProt P41595)

For CCCCCCC#Cc1cncc(-c2nnc(SCc3cc(C(F)(F)F)cc(C(F)(F)F)c3)n2CCCN)c1, the inhibition was 53% (mraY; cell-free assay; inhibitor; 250 µM).
COc1cc2c3c(c1OC)-c1c(OC)ccc(NC(C)=O)c1CC3N(C)CC2 (stereo not drawn) gave an inhibition of 3% (HTR2C; ligand displacement; radioligand; 10 µM).
For NC/C(=C\F)COc1cccc(Cn2c(=S)[nH]c(=O)c3[nH]cnc32)c1, the inhibition was < 50% (HTR2B; ligand displacement; radioligand; 10 µM).
With CCN1/C(=C/C(C)=O)Sc2ccc(F)cc21 the inhibition was 20.8% (Substance-P receptor (TACR1, Homo sapiens, UniProt P25103); ligand displacement; radioligand; 10 µM).
Cc1cc(O)c(-c2ccc([C@@H](C)CN(C)C)cc2)c2c1[nH]c(=O)c1sccc12 has an inhibition of 1.28% (Acylglycerol kinase, mitochondrial (Homo sapiens, UniProt Q53H12); enzyme activity; inhibitor; 0.1 µM; lysate).
CCCCCCC#Cc1cncc(-c2nnc(SCc3ccc(Cl)cc3)n2CCO)c1 gave an inhibition of 0% (mraY; cell-free assay; inhibitor; 250 µM).
The inhibition of COc1cc2c3c(c1OC)-c1c(OC)ccc(-c4ccc(C#N)cc4)c1CC3N(C)CC2 (stereo not drawn) is reported as 65% (HTR2B; ligand displacement; radioligand; 10 µM).
The inhibition of Cc1cc(F)cc2c(CCC(=O)N[C@@H]3C(=O)NC[C@H]3O)c(-c3ccc(F)cc3)[nH]c12 is reported as 10% (HTR2B; cell-free assay; 10 µM).
For CCCCCCC#Cc1cncc(-c2nnc(SCc3cc([N+](=O)[O-])cc([N+](=O)[O-])c3)n2CCCN)c1, the inhibition was 100% (mraY; cell-free assay; inhibitor; 250 µM).
CC[N+]1(C)CCc2cc(OC)c(OC)c3c2C1Cc1cccc(OC)c1-3 (stereo not drawn) gave an inhibition of -19% (HTR2C; ligand displacement; radioligand; 10 µM).
For CCCCCCC#Cc1cncc(-c2nnc(SCc3cc([N+](=O)[O-])cc([N+](=O)[O-])c3)n2CCO)c1, the inhibition was 55% (mraY; cell-free assay; inhibitor; 250 µM).
The inhibition of COc1cc2c3c(c1OC)-c1c(OC)ccc(N4CCOCC4)c1CC3N(C)CC2 (stereo not drawn) is reported as 50% (HTR2C; ligand displacement; radioligand; 10 µM).
